This is a sample that favours compounds with a hit; in the whole collection about 1.8% have one here.
TNAP inh no acc – TNAP (human) inhibition, acceptor-free conditions | P05186 | purified TNAP, CDP-star luminescence, 30 min | inhibition, % at 20 µM | 200,000 compounds, 0.26% hits;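 active = tissue-nonspecific alkaline phosphatase inhibition above about 50% at 20 µM in the single-dose screen, limit read from the data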
Insulin prom up – MIN6 insulin promoter up-regulation. MIN6 insulin promoter-GFP reporter, high-content imaging; stronger effect = higher value. z-score at 5 µM. 190,000 compounds, 0.3% hits. AID 1625;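 active = z-score above 3 at 5 µM with at least 500 cells counted in the well; inconclusive = wells under 500 cells, flagged as cytotoxic or low count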
TNAP act hi DEA – activators of human TNAP at high phosphate acceptor concentration. purified TNAP, CDP-star luminescence, 1 M DEA, 30 min; stronger effect = higher value; 0 = EDTA background, 1 = DMSO-only activity. activation factor at 20 µM. 200,000 tested, under 10 active. AID 1136;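 active = activation factor at least 2 at 20 µM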
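Control set: EDTA negative control, DMSO positive control / Assay system: human TNAP / Quantity: TNAP 1/800 final / Evaluation: TNAP activation factor scaled between EDTA and DMSO control wells / Measured by: luminescent substrate turnover signal / Compound dosing: one dose, 20 µM / Times: 30 min enzyme reaction at room temperature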
NCF1 inh – blocks human p47phox regulatory protein of NADPH oxidases; p47phox/p22phox peptide binding, fluorescence polarization, 2 h; inhibition, % at 24.7 µM; 220,000 compounds, 0.53% hits;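 active = inhibition above about 30%, limit read from the data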
Target sequence (P14598 whole entry, looked up): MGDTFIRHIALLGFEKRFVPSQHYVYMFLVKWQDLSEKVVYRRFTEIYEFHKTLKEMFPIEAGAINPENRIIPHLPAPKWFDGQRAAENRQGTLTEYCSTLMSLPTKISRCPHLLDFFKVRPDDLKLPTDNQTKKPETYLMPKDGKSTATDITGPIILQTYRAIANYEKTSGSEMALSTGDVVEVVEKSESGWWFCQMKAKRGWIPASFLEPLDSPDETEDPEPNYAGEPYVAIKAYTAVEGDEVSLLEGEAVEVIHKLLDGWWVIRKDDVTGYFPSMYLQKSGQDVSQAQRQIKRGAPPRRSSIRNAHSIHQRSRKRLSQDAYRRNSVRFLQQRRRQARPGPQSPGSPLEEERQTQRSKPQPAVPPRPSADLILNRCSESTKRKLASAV
Autophagy HCS – alters autophagy in cells; MEF GFP-LC3 puncta imaging; test concentration mostly 10 µM; calls only at 10 µM (by protocol); 190,000 compounds, 0.98% hits; AID 463193;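 active = percentage of spot-positive cells more than 3 SD above its plate mean, without a fluorescence outlier flag or 80% toxicity; inconclusive = no clear call, values can overlap the other calls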
TNAP inh hiacc – inhibitors of human TNAP at high phosphate acceptor concentration | purified TNAP, CDP-star luminescence, 1 M DEA | AID 1135 | inhibition, % at 20 µM | 200,000 compounds, 0.03% hits | P05186;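 active = over 50% inhibition of tissue-nonspecific alkaline phosphatase at 20 µM in the single-dose screen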
Each line names hits and unclear results; the compound was inactive in the other large screens.

COc1ccc2c(c1O)C(=O)c1ccccc1C2=O	none
COc1ccc(O)c(/C=N/NC(=S)Nc2cccc(S(=O)(=O)N(C)C)c2)c1	Autophagy HCS active
CCC(C)[C@@H](NC(=O)OC(C)(C)C)c1nnc(S(=O)(=O)Cc2cccc(C)c2)o1 (stereo partly specified)	NCF1 inh 60 (no result: Insulin prom up)
CN(C(=O)COC(=O)c1nc(Cl)c(Cl)c(Cl)c1Cl)C1CCS(=O)(=O)C1 (stereo unspecified)	none
CCOC(=O)c1cn(Cc2ccccc2)nn1	none
N#C/C(=C\c1ccncc1)c1nc2ccccc2c(=O)[nH]1	TNAP inh no acc 54
O=C1c2cccc3c(N4CCCCC4)ccc(c23)C(=O)N1c1ccccn1	none
Cn1c(C(=O)NCc2ccccc2)cc2oc3ccccc3c21	NCF1 inh 31
Cc1ccc(S(=O)(=O)N/N=C/c2ccc(OCC(=O)NC(C)C)cc2)cc1	none (no result: TNAP inh no acc, Insulin prom up, TNAP act hi DEA, NCF1 inh, TNAP inh hiacc)
COc1ccc(-c2nc(-c3cccc([N+](=O)[O-])c3O)cc(=O)o2)cc1OC	none
O=C(COc1ncnc2ccccc12)NCC1CCCO1 (stereo unspecified)	Autophagy HCS active
Clc1cccc(/C=N/Nc2ncnc3ccccc23)c1	none
COc1ccc(NC(=O)CN2C(=O)/C(=C3\SC(=S)N(C4CCS(=O)(=O)C4)C3=O)c3ccccc32)cc1 (stereo unspecified)	NCF1 inh 52.4 (no result: TNAP inh no acc, Insulin prom up, TNAP act hi DEA, Autophagy HCS, TNAP inh hiacc)
C/C(=N/NC(=O)c1ccc2c(c1)OCO2)c1ccc(NC(=O)C(F)(F)F)cc1	NCF1 inh 34
CC(C)=NNc1nc2c(c(=O)n(C)c(=O)n2C)n1CCc1ccccc1	Insulin prom up 4.22
CCC(OC(=O)c1cccs1)C(=O)NCc1ccc2c(c1)OCO2 (stereo unspecified)	none
N#Cc1cccc(S(=O)(=O)NCC(=O)OCC(=O)c2ccc[nH]2)c1	none
CN(C)C1=NC(=O)/C(=C\c2ccccc2)S1	Autophagy HCS active
COc1ccc(N=Cc2sc(O)c3ccccc23)cc1	none
Cc1ccc(-n2ncc3c2ncn2c(-c4ccncc4)nnc32)cc1	TNAP inh no acc 54 (no result: NCF1 inh, Autophagy HCS)
Cc1cc(C)cc(OCc2nc3ncc(Br)cc3[nH]2)c1	Autophagy HCS active (no result: TNAP inh no acc, Insulin prom up, TNAP act hi DEA, NCF1 inh, TNAP inh hiacc)
COc1cc(/C=C2/C(=O)c3cccc([N+](=O)[O-])c3C2=O)c(Br)cc1O	TNAP inh no acc 66
O=C(O)c1[nH]nc2c1COc1ccccc1-2	TNAP inh no acc 91
Cc1ccc(Nc2ncnc(N)n2)cc1C	none
N#C/C(=C\c1ccccc1[N+](=O)[O-])c1nc(C2CC2)cs1	none
CCOC(=O)C(=CNc1cccnc1Oc1ccc(C)c2c1CCC2)C(=O)OCC	none (no result: TNAP inh no acc, TNAP act hi DEA, Autophagy HCS, TNAP inh hiacc)
O=C(Nc1cccnc1)c1ccc(COc2ccccc2Br)o1	Autophagy HCS active
CCC(C)N1CC(C(=O)O)CC1=O (stereo unspecified)	NCF1 inh 47.2 (no result: Insulin prom up)
Cc1ccc(CNCC(O)(c2ccccc2)c2ccc(Cl)cc2)cc1 (stereo unspecified)	Autophagy HCS active
CC1Cc2nc(SCC(=O)OCc3ccccc3)n(C)c(=O)c2S1 (stereo unspecified)	none
COc1ccc2c(C)nc(Nc3nc(C)cc(=O)[nH]3)nc2c1	Autophagy HCS active (no result: TNAP inh no acc, Insulin prom up, TNAP act hi DEA, NCF1 inh, TNAP inh hiacc)
N=c1c(S(=O)(=O)c2ccccc2)cc2c(=O)n3ccccc3nc2n1Cc1ccco1	none (no result: NCF1 inh)
CN1CCC(N(C)C(=O)CCc2nc3ccccc3n2-c2ccccc2)CC1	none
Cn1ncc(N=Cc2ccccc2O)c1C(=O)N1CCOCC1	NCF1 inh active
Cc1ccc(-n2c(O)c(/C=N/NC(=O)C3COc4ccccc4O3)c3ccccc3c2=O)cc1 (stereo unspecified)	Insulin prom up 3.1
CCC(=O)N1CC2(CC(c3cccc([N+](=O)[O-])c3)=NO2)C[C@H]1C(=O)NCC(N)=O (stereo partly specified)	NCF1 inh 35
O=C(NN1C(=O)c2ccccc2NC1c1ccccn1)c1ccccc1 (stereo unspecified)	none
COc1ccc2cc3cc(C(=O)NCCCN4CCc5ccccc5C4)sc3nc2c1	NCF1 inh 73
COc1ccc(N(CCC#N)C(=O)/C(C#N)=C/c2cccs2)cc1	none
O=C(O)CCC(=O)Nc1nc2nccc(-c3ccccc3)n2n1	none (no result: TNAP inh no acc, TNAP act hi DEA, Autophagy HCS, TNAP inh hiacc)
O=S(=O)(Nn1cnnc1)c1ccc(F)cc1	none
COc1ccccc1N(C)S(=O)(=O)c1ccc(C(=O)NC(C)(C)C)cc1	NCF1 inh 179
Cc1cc(C)c2c(=O)n(CC(=O)NCCCN3CCN(c4ccccc4F)CC3)sc2n1	NCF1 inh 51
Cc1ccc(C(=O)C(C)N2C(=O)NC(C)(c3ccccc3)C2=O)cc1 (stereo unspecified)	none
Cc1cnc(NC(=O)CCCc2nc3ccccc3s2)s1	Autophagy HCS active
CC(C)(CNS(=O)(=O)c1ccc(Cl)cc1)N1CCCCC1	Insulin prom up 3.6
O=C(CN1CCCC1)Nc1ccc(-c2nc3cc(NC(=O)CN4CCCC4)ccc3o2)cc1	Autophagy HCS active
Cc1ncc(CO)c(/C=N/NC(=O)c2cc(Br)ccc2O)c1O	TNAP inh no acc 58.3
O=C(Nc1ccc(OC(F)(F)F)cc1)c1ccc(S(=O)(=O)N2CCOCC2)o1	none (no result: TNAP inh no acc, TNAP act hi DEA, Autophagy HCS, TNAP inh hiacc)
CC(C)NC(=O)NC(=O)COC(=O)c1cccc(S(=O)(=O)N2CCCCC2)c1	Insulin prom up 4.6
CC(/C=C/C=C/c1ccccc1)=N/NC(=O)c1ccc2c(c1)OCCO2	none (no result: TNAP inh no acc, TNAP act hi DEA, Autophagy HCS, TNAP inh hiacc)
O=C(CCNC(=O)c1ccccc1Cl)Nc1cc(S(=O)(=O)N2CCOCC2)ccc1N1CCCC1	none (no result: TNAP inh no acc, TNAP act hi DEA, Autophagy HCS, TNAP inh hiacc)
N/C(=N/O)c1ccccc1N1CCC(Cc2ccccc2)CC1	none
CC(C)c1cc(C(=O)N/N=C/c2cccnc2)n[nH]1	TNAP inh no acc 63
OCCNc1c2ccccc2nc2ccccc12	none
CCOc1ccc(OCCSc2nc3ccccc3c(=O)[nH]2)cc1	none
COc1ccc(/C=N/NC(=O)c2ccc(O)cc2O)cc1CSc1ccccn1	none
Cc1ccc(S(=O)(=O)N2CCOCC2)cc1NC(=O)COc1ncnc2ccccc12	none
CCC(CC)C(=O)OCC(=O)Nc1ccc(S(=O)(=O)N2CCOCC2)cc1OC	none
CC(=O)c1cccc(NC(=O)C(C)N2CCc3ccccc3C2)c1 (stereo unspecified)	none (no result: TNAP inh no acc, TNAP act hi DEA, Autophagy HCS, TNAP inh hiacc)
COC(=O)c1c(C(=O)OC)c(-c2ccc(Cl)cc2)n2c1CS(=O)(=O)C2	none
